≈ marks a conversion by molar mass, not a printed value. Calls of active or inactive are those of the source.

The nature of assay [1]: Displacement of F-NEO from human rRNA A-site by fluorescence assay.
Assay [2] concerns Staphylococcus epidermidis. Nature of the assay: Antibacterial activity against Staphylococcus epidermidis ATCC 12228 after 16 to 20 hrs by MTT assay. The format is functional. The method in brief:
(§1)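 Strains grown in LB 24 h at 37 °C, 250 rpm; overnight culture diluted 1:1000, grown 4 h, diluted 1:1000 again and added to microplates. Incubation 16–20 h at 37 °C; growth read visually and with MTT (1 mg/mL).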
In general terms: Tetrazolium dyes change colour on reduction, which living cells bring about.

A short description of assay [3]: Selectivity factor, ratio of IC50 for human rRNA A-site to IC50 for Escherichia coli rRNA A-site. The method in brief: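 Ratio from F-NEO displacement titrations, 0.002–2.0 μM compound against 0.1 μM F-NEO:A-site complex (485/535 nm). Measured IC50 stands in for the unmeasurable competition constants in Kd(human)/Kd(E. coli) = 5.75 × K(E. coli)/K(human). Buffer 10 mM HEPES, 50 mM NaCl, 0.4 mM EDTA, pH 7.0.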

The test system of assay [4] is Bacillus cereus. Put plainly: Antibacterial activity against Bacillus cereus ATCC 11778 after 16 to 20 hrs by MTT assay. The class given is functional. The method in brief:
as §1

Assay [5] can be described thus: Displacement of F-NEO from Escherichia coli rRNA A-site by fluorescence assay.
Assay [6] has as its system Staphylococcus aureus. Put plainly: Antibacterial activity against Staphylococcus aureus ATCC 25923 after 16 to 20 hrs by MTT assay. The format is functional. In outline:
as §1

In assay [7] the test system is Staphylococcus aureus. Nature of the assay: Activity at Staphylococcus aureus AAC(6')-1e/APH(2'')-1a in presence of AcCoA by Ellmans method relative to NEO. For orientation: In Ellman's method for cholinesterases, released thiocholine reacts with DTNB.
Assay [8] concerns Staphylococcus aureus. Put plainly: Activity at Staphylococcus aureus APH(2'')-1a at 100 uM in presence of […] by […] relative to NEO.
The test system of assay [9] is Mycobacterium tuberculosis. Nature of the assay: Activity at Mycobacterium tuberculosis AAC(2')-1c at 100 uM in presence of AcCoA by Ellmans method relative to NEO. The method in brief:
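N-acetylation by AAC(2')-Ic (0.125 μM enzyme) of 100 μM compound with 150 μM AcCoA and 2 mM DTNB in 100 mM buffer, 25 °C. Thiol release followed at 412 nm (ε = 14,150 M⁻¹cm⁻¹). Rates normalized to neomycin B, triplicate.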

Assay [10] can be described thus: Activity at APH(3')-1a (unknown origin) at 100 uM in presence of […] by […] relative to NEO.
The nature of assay [11]: Activity at Eis (unknown origin) at 100 uM in presence of AcCoA by Ellmans method relative to NEO. In outline:
(§2)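 Acetylation followed by Ellman's method at 412 nm, 2 mM DTNB, 100 μM compound, 25 °C, triplicate, rates normalized to NEO. AcCoA 500 μM for Eis, 150 μM for AAC(3)-IV; enzyme 0.5 μM for Eis, 0.125 μM for AAC(3)-IV; 50 mM buffer.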

Assay [12] deals with Escherichia coli. Put plainly: Activity at Escherichia coli AAC(3)-4 at 100 uM in presence of AcCoA by Ellmans method relative to NEO. The method in brief: as §2

Consider `NCC1O[C@H](O[C@H]2[C@@H](O)[C@H](O[C@H]3[C@H](O)[C@@H](N)C[C@@H](N)[C@@H]3O[C@H]3O[C@H](CN)[C@@H](O)[C@H](O)[C@H]3N)O[C@@H]2CO)[C@H](N)[C@@H](O)[C@@H]1O` (some centres not stated), for which the figures for the IC50 in [1] and in assay [5] were 76 µM and 87 µM, respectively. In addition, the MIC was 0.2 µM (≈ 0.123 µg/mL) in [2], at most 0.1 µM in assay [4] and 0.2 µM (≈ 0.123 µg/mL) in [6]. Moreover, in [3], the Ratio IC50 is 5.

With `N=C(N)NCCC[C@H](NC(=O)CCCCCCCNC(=O)c1cc(-c2cn(C[C@@H]3O[C@H](O[C@H]4[C@H](O)[C@@H](N)C[C@@H](N)[C@@H]4O[C@H]4O[C@H](CN)[C@@H](O)[C@H](O)[C@H]4N)[C@@H](O)[C@H]3O[C@H]3O[C@@H](CN)[C@@H](O)[C@H](O)[C@H]3N)nn2)cc(-c2cn(C[C@H]3O[C@@H](O[C@@H]4[C@@H](O)[C@H](N)C[C@H](N)[C@H]4O[C@@H]4O[C@@H](CN)[C@H](O)[C@@H](O)[C@@H]4N)[C@H](O)[C@@H]3O[C@@H]3O[C@H](CN)[C@H](O)[C@@H](O)[C@@H]3N)nn2)c1)C(N)=O` (stereo in doubt), the outcome in assay [7], in assay [8], in assay [9], in assay [10] and in assay [11] was inactive. The figures for the IC50 in assay [1] and in [5] were 43 µM and 48 µM, respectively. Moreover, the MIC in assay [2] was 25 µM (≈ 43.6 µg/mL); in [4], 3 µM (≈ 5.24 µg/mL); in assay [6] it was above 50 µM. The Ratio IC50 in assay [3] was found to be 5.2.

Turning to `N=C(N)NCCC[C@H](NC(=O)CCCCCCCCNC(=O)c1cc(-c2cn(C[C@@H]3O[C@H](O[C@H]4[C@H](O)[C@@H](N)C[C@@H](N)[C@@H]4O[C@H]4O[C@H](CN)[C@@H](O)[C@H](O)[C@H]4N)[C@@H](O)[C@H]3O[C@H]3O[C@@H](CN)[C@@H](O)[C@H](O)[C@H]3N)nn2)cc(-c2cn(C[C@H]3O[C@@H](O[C@@H]4[C@@H](O)[C@H](N)C[C@H](N)[C@H]4O[C@@H]4O[C@@H](CN)[C@H](O)[C@@H](O)[C@@H]4N)[C@H](O)[C@@H]3O[C@@H]3O[C@H](CN)[C@H](O)[C@@H](O)[C@@H]3N)nn2)c1)C(N)=O` (stereo in doubt), the outcome in [7], in assay [8], in assay [9], in assay [10] and in [11] was inactive. The IC50 in assay [1] turned out to be 62 µM; in assay [5] it was 60 µM. Moreover, the figures for the MIC in [2], in assay [4] and in [6] were 50 µM (≈ 88 µg/mL), 3 µM (≈ 5.28 µg/mL) and above 50 µM, respectively. For the same compound, the Ratio IC50 in [3] turned out to be 5.9.

Regarding `N=C(N)NCCC[C@H](NC(=O)CCCCNC(=O)c1cc(-c2cn(C[C@@H]3O[C@H](O[C@H]4[C@H](O)[C@@H](N)C[C@@H](N)[C@@H]4O[C@H]4O[C@H](CN)[C@@H](O)[C@H](O)[C@H]4N)[C@@H](O)[C@H]3O[C@H]3O[C@@H](CN)[C@@H](O)[C@H](O)[C@H]3N)nn2)cc(-c2cn(C[C@H]3O[C@@H](O[C@@H]4[C@@H](O)[C@H](N)C[C@H](N)[C@H]4O[C@@H]4O[C@@H](CN)[C@H](O)[C@@H](O)[C@@H]4N)[C@H](O)[C@@H]3O[C@@H]3O[C@H](CN)[C@H](O)[C@@H](O)[C@@H]3N)nn2)c1)C(N)=O` (stereo in doubt), the outcome in assay [7], in assay [8], in assay [9], in assay [10] and in assay [11] was inactive. The half-maximal inhibitory concentration (IC50) amounted to 70 µM in assay [1] and 52 µM in assay [5]. For the same compound, the minimal inhibitory concentration (MIC) in assay [2] is above 50 µM; in assay [4], 3 µM (≈ 5.11 µg/mL); in assay [6] it was above 50 µM. Further, the outcome in assay [12] was Active. For the same compound, the Ratio IC50 in [3] was 7.4.

In the case of `N=C(N)NCCC[C@H](NC(=O)CCNC(=O)c1cc(-c2cn(C[C@@H]3O[C@H](O[C@H]4[C@H](O)[C@@H](N)C[C@@H](N)[C@@H]4O[C@H]4O[C@H](CN)[C@@H](O)[C@H](O)[C@H]4N)[C@@H](O)[C@H]3O[C@H]3O[C@@H](CN)[C@@H](O)[C@H](O)[C@H]3N)nn2)cc(-c2cn(C[C@H]3O[C@@H](O[C@@H]4[C@@H](O)[C@H](N)C[C@H](N)[C@H]4O[C@@H]4O[C@@H](CN)[C@H](O)[C@@H](O)[C@@H]4N)[C@H](O)[C@@H]3O[C@@H]3O[C@H](CN)[C@H](O)[C@@H](O)[C@@H]3N)nn2)c1)C(N)=O` (stereo in doubt), the outcome in [7], in assay [8], in [9], in assay [10] and in [11] was inactive. Also, the IC50 in [1] came to 58 µM; in assay [5], 70 µM. Also, the MIC in assay [2] was 50 µM (≈ 83.8 µg/mL); in assay [4], 0.8 µM (≈ 1.34 µg/mL); in [6] it was 50 µM (≈ 83.8 µg/mL). Besides, in assay [12], the result was Active. The Ratio IC50 in assay [3] was 4.7.

As for `N=C(N)NCCC[C@H](NC(=O)CCCCCNC(=O)c1cc(-c2cn(C[C@@H]3O[C@H](O[C@H]4[C@H](O)[C@@H](N)C[C@@H](N)[C@@H]4O[C@H]4O[C@H](CN)[C@@H](O)[C@H](O)[C@H]4N)[C@@H](O)[C@H]3O[C@H]3O[C@@H](CN)[C@@H](O)[C@H](O)[C@H]3N)nn2)cc(-c2cn(C[C@H]3O[C@@H](O[C@@H]4[C@@H](O)[C@H](N)C[C@H](N)[C@H]4O[C@@H]4O[C@@H](CN)[C@H](O)[C@@H](O)[C@@H]4N)[C@H](O)[C@@H]3O[C@@H]3O[C@H](CN)[C@H](O)[C@@H](O)[C@@H]3N)nn2)c1)C(N)=O` (stereo in doubt), the result in assay [7], in assay [8], in [9], in [10] and in assay [11] was inactive. Moreover, the IC50 came out at 68 µM in assay [1] and 54 µM in assay [5]. Also, the MIC in assay [2] is above 50 µM; in assay [4] it was 1.6 µM (≈ 2.75 µg/mL); in assay [6], above 50 µM. Further, the result in [12] was Active. Further, the Ratio IC50 in [3] was 7.2.

Take `N=C(N)NCCC[C@H](NC(=O)CCCCCCNC(=O)c1cc(-c2cn(C[C@@H]3O[C@H](O[C@H]4[C@H](O)[C@@H](N)C[C@@H](N)[C@@H]4O[C@H]4O[C@H](CN)[C@@H](O)[C@H](O)[C@H]4N)[C@@H](O)[C@H]3O[C@H]3O[C@@H](CN)[C@@H](O)[C@H](O)[C@H]3N)nn2)cc(-c2cn(C[C@H]3O[C@@H](O[C@@H]4[C@@H](O)[C@H](N)C[C@H](N)[C@H]4O[C@@H]4O[C@@H](CN)[C@H](O)[C@@H](O)[C@@H]4N)[C@H](O)[C@@H]3O[C@@H]3O[C@H](CN)[C@H](O)[C@@H](O)[C@@H]3N)nn2)c1)C(N)=O` (stereo in doubt): the outcome in assay [7], in assay [8], in [9], in assay [10] and in [11] was inactive. In addition, the half-maximal inhibitory concentration (IC50) is 56 µM in [1] and 44 µM in assay [5]. Also, the results for the MIC in assay [2], in [4] and in assay [6] were above 50 µM, 3 µM (≈ 5.2 µg/mL) and above 50 µM, respectively. Moreover, the Ratio IC50 in assay [3] amounted to 7.3.

With `N=C(N)NCCC[C@@H](NC(=O)CCCNC(=O)c1cc(-c2cn(C[C@@H]3O[C@H](O[C@@H]4[C@@H](O)[C@H](N)C[C@H](N)[C@H]4O[C@@H]4O[C@@H](CN)[C@H](O)[C@@H](O)[C@@H]4N)[C@@H](O)[C@H]3O[C@@H]3O[C@H](CN)[C@H](O)[C@@H](O)[C@@H]3N)nn2)cc(-c2cn(C[C@H]3O[C@@H](O[C@@H]4[C@@H](O)[C@H](N)C[C@H](N)[C@H]4O[C@@H]4O[C@@H](CN)[C@H](O)[C@@H](O)[C@@H]4N)[C@H](O)[C@@H]3O[C@@H]3O[C@H](CN)[C@H](O)[C@@H](O)[C@@H]3N)nn2)c1)C(N)=O` (stereo in doubt), the result in assay [7], in [8], in assay [9], in assay [10] and in assay [11] was inactive. In addition, the IC50 in [1] was 52 µM; in assay [5], 56 µM. Further, the minimal inhibitory concentration (MIC) in [2] was above 50 µM; in [4], 1.6 µM (≈ 2.7 µg/mL); in assay [6], above 50 µM. Besides, in assay [12], the result was Active. Further, in assay [3], the Ratio IC50 was 5.3.

In general, IC50 refers to the concentration at which inhibition is half-maximal. High values mean a need for much substance, low ones inhibition by little substance. The MIC is the smallest concentration in the dilution series that meets the test's criterion for growth inhibition. A higher MIC goes with weaker potency.

(Values after ChEMBL document CHEMBL3785055, “Arginine-linked neomycin B dimers: synthesis, rRNA binding, and resistance enzyme activity” (Medchemcomm, 2016).)
